# According to ChEMBL document CHEMBL1154606 (J Med Chem, 2009):
# Where a SMILES comes first, the peptide text is derived from it. [ ]: non-standard residue; d: D form. NMeF = CN[C@@H](Cc1ccccc1)C(=O)O
# How the values were obtained:
# Neuromedin-K receptor [1] = target: T1, Neuromedin-K receptor (Cavia porcellus, UniProt P30098); assay: Antagonist activity at wild type guinea pig NK3 receptor expressed in HEK293 cells assessed as inhibition of [MePhe7]NKB-induced accumulation of [3H]inositol phosphate; format: functional, cell-based; conditions: read-out: pA2 (converted)
# T1 sequence (P30098 whole entry): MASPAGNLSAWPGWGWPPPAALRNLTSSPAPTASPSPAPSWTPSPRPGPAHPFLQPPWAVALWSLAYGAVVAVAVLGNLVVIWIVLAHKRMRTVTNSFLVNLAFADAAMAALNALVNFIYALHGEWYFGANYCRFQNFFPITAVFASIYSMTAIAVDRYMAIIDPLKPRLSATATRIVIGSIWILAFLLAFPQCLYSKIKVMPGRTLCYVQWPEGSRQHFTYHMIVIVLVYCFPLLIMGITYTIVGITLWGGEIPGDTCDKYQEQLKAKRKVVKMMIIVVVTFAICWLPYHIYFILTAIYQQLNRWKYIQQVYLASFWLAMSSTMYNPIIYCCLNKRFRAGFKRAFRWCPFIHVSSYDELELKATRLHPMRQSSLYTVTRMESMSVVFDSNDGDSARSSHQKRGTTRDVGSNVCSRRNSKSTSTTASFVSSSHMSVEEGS
# How it was run: (§1)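 HEK293 cells transiently transfected with NK3 receptor, labeled with myo-[³H]-inositol and assayed 48 h post-transfection in HBSS/HEPES pH 7.4 with 8 mM LiCl. Fixed antagonist concentrations were preincubated 20 min at 37 °C, then [MePhe⁷]NKB (0.1 nM–10 μM) was added for 45 min at 37 °C. [³H]IP was captured on yttrium silicate beads. Agonist EC50 shifts gave dose ratios for Schild regression. Six curves from three transfections.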
# Neuromedin-K receptor [2] = target: T2, Neuromedin-K receptor (Homo sapiens, UniProt P29371); assay: Displacement of [3H]osanetant from human recombinant NK3 receptor expressed in HEK293 cells; format: cell-based
# T2 sequence (P29371 whole entry): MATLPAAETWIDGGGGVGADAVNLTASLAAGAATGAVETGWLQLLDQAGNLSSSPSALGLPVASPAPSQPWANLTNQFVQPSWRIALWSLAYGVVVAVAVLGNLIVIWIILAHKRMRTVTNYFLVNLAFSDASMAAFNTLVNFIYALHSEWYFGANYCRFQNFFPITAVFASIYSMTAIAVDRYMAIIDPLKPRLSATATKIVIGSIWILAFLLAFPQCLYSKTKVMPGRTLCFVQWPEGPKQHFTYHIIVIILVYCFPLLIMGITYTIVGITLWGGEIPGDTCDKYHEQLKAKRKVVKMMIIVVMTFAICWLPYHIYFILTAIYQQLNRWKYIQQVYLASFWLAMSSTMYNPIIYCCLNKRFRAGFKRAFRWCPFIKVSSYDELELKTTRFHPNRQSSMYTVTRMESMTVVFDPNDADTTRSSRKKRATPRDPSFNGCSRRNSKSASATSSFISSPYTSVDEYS
# How it was run: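 Membranes from transiently transfected HEK293 cells (5 μg protein/well) in 50 mM Tris-HCl, 4 mM MnCl2, 1 μM phosphoramidon, 0.1% BSA, pH 7.4. […] Nonspecific binding defined with 10 μM competitor. Filtered on GF/C. Ki by Cheng-Prusoff; three experiments in duplicate.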
# Neuromedin-K receptor [3] = target: T2, Neuromedin-K receptor; assay: Antagonist activity at wild type human NK3 receptor expressed in HEK293 cells assessed as inhibition of [MePhe7]NKB-induced accumulation of [3H]inositol phosphate; format: functional, cell-based; conditions: read-out: pA2 (converted); how it was run: as §1
# Neuromedin-K receptor [4] = target: T1, Neuromedin-K receptor; assay: Displacement of [3H]osanetant from guinea pig recombinant NK3 receptor expressed in HEK293 cells; format: cell-based
# How it was run: (§2)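 Membranes from transiently transfected HEK293 cells (5 μg protein/well) in 50 mM Tris-HCl, 4 mM MnCl2, 1 μM phosphoramidon, 0.1% BSA, pH 7.4. Nonspecific binding defined with 10 μM competitor. Filtered on GF/C. Ki by Cheng-Prusoff; three experiments in duplicate.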
# Neuromedin-K receptor [5] = target: T3, Neuromedin-K receptor (Cavia porcellus, UniProt P30098); assay: Antagonist activity at […] guinea pig NK3 receptor A1142.58T mutant expressed in HEK293 cells assessed as inhibition of [MePhe7]NKB-induced accumulation of [3H]inositol phosphate; format: functional, cell-based; how it was run: as §1
# Neuromedin-K receptor [6] = target: T3, Neuromedin-K receptor; assay: Displacement of [3H]osanetant from guinea pig recombinant NK3 receptor A1142.58T expressed in HEK293 cells; format: cell-based; how it was run: as §2
# Substance-K receptor [7] = target: T4, Substance-K receptor (Homo sapiens, UniProt P21452); assay: Displacement of [3H]SR48968 from human recombinant NK2 receptor expressed in HEK293 cells; format: cell-based
# T4 sequence (P21452 whole entry): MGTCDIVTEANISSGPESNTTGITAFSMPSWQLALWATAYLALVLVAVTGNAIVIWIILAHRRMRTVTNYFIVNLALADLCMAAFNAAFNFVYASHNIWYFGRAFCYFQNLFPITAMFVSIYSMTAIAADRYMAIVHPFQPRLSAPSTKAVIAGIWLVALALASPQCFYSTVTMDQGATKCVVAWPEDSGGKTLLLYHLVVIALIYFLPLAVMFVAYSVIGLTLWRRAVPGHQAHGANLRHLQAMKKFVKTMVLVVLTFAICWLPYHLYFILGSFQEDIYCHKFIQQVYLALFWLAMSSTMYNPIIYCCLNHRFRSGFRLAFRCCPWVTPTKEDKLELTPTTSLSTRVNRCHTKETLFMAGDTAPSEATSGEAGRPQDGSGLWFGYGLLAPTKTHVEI
# How it was run: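 hNK2 membranes from transient HEK293 (2.5 μg protein/well) in 50 mM Tris-HCl, 3 mM MnCl2, 4 μg/mL chymostatin, 0.04% BSA, pH 7.4. Incubated with 0.32 nM [³H]SR 48968 plus 10 inhibitor concentrations (0.0003–10 μM) for 75 min at RT. Ki by Cheng-Prusoff; three experiments in duplicate.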
# Substance-P receptor = Substance-P receptor (Homo sapiens, UniProt P25103); assay: Displacement of [3H]substance P from human recombinant NK1 receptor expressed in HEK293 cells; format: cell-based
# Chain of Substance-P receptor (P25103 whole entry): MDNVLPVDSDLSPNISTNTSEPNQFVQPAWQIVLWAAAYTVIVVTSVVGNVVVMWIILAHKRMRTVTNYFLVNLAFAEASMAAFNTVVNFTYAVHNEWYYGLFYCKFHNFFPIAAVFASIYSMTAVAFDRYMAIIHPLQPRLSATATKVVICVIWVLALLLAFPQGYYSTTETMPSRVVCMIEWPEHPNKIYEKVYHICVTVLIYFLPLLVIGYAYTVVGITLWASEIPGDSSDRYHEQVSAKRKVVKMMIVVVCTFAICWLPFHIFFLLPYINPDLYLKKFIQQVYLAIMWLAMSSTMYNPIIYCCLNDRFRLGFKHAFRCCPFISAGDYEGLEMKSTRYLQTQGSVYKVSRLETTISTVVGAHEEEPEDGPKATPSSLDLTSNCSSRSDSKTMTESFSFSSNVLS
# How it was run: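 hNK1 membranes from transient HEK293 (2.5 μg protein/well) in 50 mM HEPES, 3 mM MnCl2, 2 μM phosphoramidon, 16.8 μM leupeptin, 0.04% BSA, pH 7.4. Incubated with 0.6 nM [³H]substance P plus 10 inhibitor concentrations (0.0003–10 μM) for 75 min at RT. Nonspecific binding defined with 10 μM CP-96,345. Ki by Cheng-Prusoff; three experiments in duplicate.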
# [8] = target: T5, Neuromedin-K receptor (Cavia porcellus) (UniProt P30098); conditions: HEK293
# T5 sequence (whole entry): T1 sequence (P30098 whole entry)
# [9] = target: T6, Neuromedin-K receptor (Homo sapiens) (UniProt P29371); conditions: HEK293
# T6 sequence (whole entry): T2 sequence (P29371 whole entry)
# [10] = target: T6, Neuromedin-K receptor (Homo sapiens); conditions: HEK293; remark: listed apart in the source
# [11] = tested on: Neurokinin 3 receptor (Cavia porcellus); assay: Equilibrium binding affinity to guinea pig NK3 receptor A1142.58T mutant expressed in HEK293 cells
# [12] = target: T5, Neuromedin-K receptor (Cavia porcellus); conditions: HEK293; remark: listed apart in the source
# Neuromedin-K receptor [13] = target: T1, Neuromedin-K receptor; assay: Agonist activity at guinea pig NK3 receptor expressed in cells assessed as accumulation of [3H]inositol phosphate; format: functional, cell-based
# How it was run: (§3)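 At 48 h, preincubated 10 min at RT in HBSS/20 mM HEPES pH 7.4 with 8 mM LiCl, then stimulated with [MePhe⁷]NKB (0.1 nM–10 μM) for 45 min at 37 °C. Inositol phosphates were extracted with formic acid, captured on yttrium silicate beads and counted. EC50 and Hill slope were derived.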
# Substance-K receptor [14] = target: T4, Substance-K receptor; assay: Binding affinity to human NK2 receptor
# Neuromedin-K receptor [15] = target: T2, Neuromedin-K receptor; assay: Binding affinity to human NK3 receptor
# Neuromedin-K receptor [16] = target: T2, Neuromedin-K receptor; assay: Agonist activity at human NK3 receptor expressed in cells assessed as accumulation of [3H]inositol phosphate; format: functional, cell-based; how it was run: as §3
Compound,Kb (Neuromedin-K receptor [1]) [nM],Ki (Neuromedin-K receptor [2]) [nM],Kb (Neuromedin-K receptor [3]) [nM],Ki (Neuromedin-K receptor [4]) [nM],pA2 (Neuromedin-K receptor [5]),Ki (Neuromedin-K receptor [6]) [nM],Ki (Substance-K receptor [7]) [nM],Ki (Substance-P receptor) [nM],T1/2 [8] [min],T1/2 [9] [min],T1/2 [10] [min],T1/2 [12] [min],EC50 (Neuromedin-K receptor [13]) [nM],Ki (Substance-K receptor [14]) [nM],Ki (Neuromedin-K receptor [15]) [nM],EC50 (Neuromedin-K receptor [16]) [nM],Kd [11] [nM]
CC(=O)N(C)C1CCN(CCC(C)(C(=O)N(C)Cc2ccccc2Cl)c2ccc(Cl)c(Cl)c2)CC1 (stereo unspecified),24,10.4,18.2,8,7.53,11.9,953,70.9,,,,,,,,,
CC(=O)N(C)C1(c2ccccc2)CCN(CCC[C@]2(c3ccc(Cl)c(Cl)c3)CCCN(C(=O)c3ccccc3)C2)CC1 [OSANETANT],,,,,,,,,10.2,4.01,10.1,31.5,,,,,0.08
CSCC[C@H](NC(=O)[C@H](CC(C)C)NC(=O)CNC(=O)[C@H](Cc1ccccc1)N(C)C(=O)[C@H](Cc1ccccc1)NC(=O)[C@H](Cc1ccccc1)NC(=O)[C@H](CC(=O)O)NC(=O)[C@H](Cc1cnc[nH]1)NC(=O)[C@H](CCSC)NC(=O)[C@@H](N)CC(=O)O)C(N)=O (H-DMHDFF[NMeF]GLM-NH2),,,,,,,,,,,,,0.6,1600,0.3,0.6,

# Further lines, with some results ahead:
Kb (Neuromedin-K receptor [1]) [nM],Ki (Neuromedin-K receptor [2]) [nM],Kb (Neuromedin-K receptor [3]) [nM],Ki (Neuromedin-K receptor [4]) [nM],pA2 (Neuromedin-K receptor [5]),Ki (Neuromedin-K receptor [6]) [nM],Ki (Substance-K receptor [7]) [nM],Ki (Substance-P receptor) [nM],T1/2 [8] [min],T1/2 [9] [min],T1/2 [10] [min],T1/2 [12] [min],EC50 (Neuromedin-K receptor [13]) [nM],Ki (Substance-K receptor [14]) [nM],Ki (Neuromedin-K receptor [15]) [nM],EC50 (Neuromedin-K receptor [16]) [nM],Compound,Kd [11] [nM]
,0.8,8.91,1.6,7.96,1.8,109,182,,,,,,,,,CN(Cc1ccc(F)c(C(F)(F)F)c1)C(=O)C(C)(CCN1CCC(N2CCCC2=O)CC1)c1ccc(Cl)c(Cl)c1 (stereo unspecified),
,3.1,7.76,3.5,7.83,2.7,515,152,,,,,,,,,CC(=O)N(C)C1CCN(CCC(C)(C(=O)N(C)Cc2ccc(F)c(C(F)(F)F)c2)c2ccc(Cl)c(Cl)c2)CC1 (stereo unspecified),
